Source: ChEMBL document CHEMBL3414425, “Synthesis and biological evaluation of new imidazo[2,1-b][1,3,4]thiadiazole-benzimidazole derivatives” (Eur J Med Chem, 2015)
Converted amounts (≈) assume the structure as drawn. The source made the active and inactive calls. The rule behind the calls is not given here.

Assays:
[1] = tested on: Pseudomonas aeruginosa; assay: Antibacterial activity against Pseudomonas aeruginosa at 0.5 mg/ml incubated for 18 hrs by well plate technique; assay type: functional; conditions: for zone of inhibition at 500 µg/mL: read-out: DIZ
Procedure, shortened: (§1)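 Bacteria kept on nutrient agar at 37 °C, grown statically in nutrient broth (start ~10-100 cfu/mL) at 37 °C for 18-24 h. Suspensions diluted in saline and spread on nutrient agar, then wells cut with a cork borer. Compound in DMSO at 1 or 0.5 mg/mL added to wells, 37 °C, 18 h. Inhibition zone diameter measured minus DMSO value; triplicate; streptomycin standard.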

[2] = tested on: Candida albicans; assay: Antifungal activity against Candida albicans at 0.5 mg/ml incubated for 3 days; assay type: functional
Procedure, shortened: (§2)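 Well plate method on potato dextrose agar. Fungal stock suspended in distilled water with Tween 80 and swabbed over plates. Samples in DMSO at 1 and 0.5 mg/mL added to wells, incubated 25 °C for 3 days, then scored for inhibition zones; fluconazole standard.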

[3] = tested on: Escherichia coli; assay: Antibacterial activity against Escherichia coli at 0.5 mg/ml incubated for 18 hrs by well plate technique; assay type: functional; conditions: for zone of inhibition at 500 µg/mL: read-out: DIZ; procedure, shortened: as §1
[4] = tested on: Staphylococcus aureus; assay: Antibacterial activity against Staphylococcus aureus at 0.5 mg/ml incubated for 18 hrs by well plate technique; assay type: functional; conditions: for zone of inhibition at 500 µg/mL: read-out: DIZ; procedure, shortened: as §1
[5] = tested on: Escherichia coli; assay: Antibacterial activity against Escherichia coli at 1 mg/ml incubated for 18 hrs by well plate technique; assay type: functional; conditions: for zone of inhibition at 1000 µg/mL: read-out: DIZ; procedure, shortened: as §1
[6] = tested on: Chrysosporium keratinophilum; assay: Antifungal activity against Chrysosporium keratinophilum at 0.5 mg/ml incubated for 3 days; assay type: functional; procedure, shortened: as §2
[7] = tested on: Salmonella typhi; assay: Antibacterial activity against Salmonella typhi at 0.5 mg/ml incubated for 18 hrs by well plate technique; assay type: functional, Salmonella enterica subsp. enterica serovar Typhi; conditions: for zone of inhibition at 500 µg/mL: Salmonella enterica, read-out: DIZ; for diameter of the inhibition zone (DIZ): Salmonella enterica subsp. enterica serovar Typhi
Procedure, shortened: (§3)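 Well diffusion on nutrient agar; strains kept on nutrient agar at 37 °C, grown statically in nutrient broth 18-24 h at 37 °C, diluted in saline, 0.1 ml spread per plate. Compounds in DMSO at 1 and 0.5 mg/mL added to cork-bored wells; 18 h at 37 °C. Inhibition zone diameter measured, DMSO value subtracted; triplicate; streptomycin reference.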

[8] = tested on: Aspergillus flavus; assay: Antifungal activity against Aspergillus flavus at 0.5 mg/ml incubated for 3 days; assay type: functional; procedure, shortened: as §2
[9] = tested on: Chrysosporium keratinophilum; assay: Antifungal activity against Chrysosporium keratinophilum at 1 mg/ml incubated for 3 days; assay type: functional; procedure, shortened: as §2
[10] = tested on: Salmonella typhi; assay: Antibacterial activity against Salmonella typhi at 1 mg/ml incubated for 18 hrs by well plate technique; assay type: functional, Salmonella enterica subsp. enterica serovar Typhi; conditions: for zone of inhibition at 1000 µg/mL: Salmonella enterica, read-out: DIZ; for diameter of the inhibition zone (DIZ): Salmonella enterica subsp. enterica serovar Typhi; procedure, shortened: as §3
[11] = tested on: Pseudomonas aeruginosa; assay: Antibacterial activity against Pseudomonas aeruginosa at 1 mg/ml incubated for 18 hrs by well plate technique; assay type: functional; conditions: for zone of inhibition at 1000 µg/mL: read-out: DIZ; procedure, shortened: as §1
[12] = tested on: Mycobacterium tuberculosis; assay: Antitubercular activity against Mycobacterium tuberculosis H37Rv ATCC 27294/XDR-TB incubated for 28 days by agar dilution method; assay type: functional; conditions: 672 h
Procedure, shortened: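 Agar dilution: two-fold dilutions in Middlebrook 7H11 agar with OADC. Inoculum from fresh 7H11/OADC slants adjusted to 1 mg/mL wet weight in 0.05% Tween 80 saline, diluted 10^-2 (~10⁷ cfu/mL); 5 µL spotted per tube. Incubated 37 °C; MIC, lowest concentration fully inhibiting growth, read after 28 days, in triplicate.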

[13] = tested on: Candida albicans; assay: Antifungal activity against Candida albicans at 1 mg/ml incubated for 3 days; assay type: functional; procedure, shortened: as §2
[14] = Antioxidant activity assessed as DPPH radical scavenging activity incubated for 10 mins by UV-visible spectrometry; assay type: physicochemical
Procedure, shortened: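 DPPH free-radical scavenging; absorbance read at 517 nm against a methanol blank. % scavenging = (A control − A sample)/A control × 100.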

[15] = tested on: Staphylococcus aureus; assay: Antibacterial activity against Staphylococcus aureus at 1 mg/ml incubated for 18 hrs by well plate technique; assay type: functional; conditions: for zone of inhibition at 1000 µg/mL: read-out: DIZ; procedure, shortened: as §1
[16] = tested on: Aspergillus flavus; assay: Antifungal activity against Aspergillus flavus at 1 mg/ml incubated for 3 days; assay type: functional; procedure, shortened: as §2

Structure (SMILES)	zone of inhibition at 500 µg/mL [1]	inhibition zone (IZ) [2]	zone of inhibition at 500 µg/mL [3]	zone of inhibition at 500 µg/mL [4]	zone of inhibition at 1000 µg/mL [5]	inhibition zone (IZ) [6]	zone of inhibition at 500 µg/mL [7]	inhibition zone (IZ) [8]	inhibition zone (IZ) [9]	zone of inhibition at 1000 µg/mL [10]	zone of inhibition at 1000 µg/mL [11]	MIC [12]	inhibition zone (IZ) [13]	inhibition (INH) [14]	zone of inhibition at 1000 µg/mL [15]	inhibition zone (IZ) [16]	diameter of the inhibition zone (DIZ) [1]	diameter of the inhibition zone (DIZ) [3]	diameter of the inhibition zone (DIZ) [4]	diameter of the inhibition zone (DIZ) [5]	further results
COc1ccc(-c2nc3sc(-c4ccc(Cl)cc4)nn3c2-c2nc3ccccc3[nH]2)cc1	1 mm	inactive	1 mm	2 mm	3 mm	inactive	1 mm	inactive	inactive	3 mm	2 mm	12.5 µg/mL (≈ 27.3 µM)	inactive	20.9%	3 mm	inactive	–	–	–	–	–
COc1ccc(-c2nc3sc(-c4ccc(F)cc4)nn3c2-c2nc3cc(Cl)ccc3[nH]2)cc1	1 mm	–	1 mm	1 mm	5 mm	–	0 mm	–	–	3 mm	2 mm	50 µg/mL (≈ 105 µM)	–	38.6%	4 mm	–	–	–	–	–	zone of inhibition at 500 µg/mL ([2]; 72 h, read-out: IZ): 2 mm; zone of inhibition at 500 µg/mL ([6]; 72 h, read-out: IZ): 1 mm; zone of inhibition at 500 µg/mL ([8]; 72 h, read-out: IZ): 2 mm; zone of inhibition at 1000 µg/mL ([9]; 72 h, read-out: IZ): 4 mm; zone of inhibition at 1000 µg/mL ([13]; 72 h, read-out: IZ): 5 mm; zone of inhibition at 1000 µg/mL ([16]; 72 h, read-out: IZ): 4 mm
COc1ccc(-c2nc3sc(-c4ccc(C)cc4)nn3c2-c2nc3ccccc3[nH]2)cc1	–	inactive	–	–	–	inactive	–	inactive	inactive	–	–	12.5 µg/mL (≈ 28.6 µM)	inactive	21.6%	–	inactive	inactive	inactive	inactive	inactive	diameter of the inhibition zone (DIZ) [7]: inactive; diameter of the inhibition zone (DIZ) [10]: inactive; diameter of the inhibition zone (DIZ) [11]: inactive; diameter of the inhibition zone (DIZ) [15]: inactive
COc1ccc(-c2nc3sc(-c4ccc(F)cc4)nn3c2-c2nc3ccccc3[nH]2)cc1	–	inactive	–	–	–	inactive	–	inactive	inactive	–	–	12.5 µg/mL (≈ 28.3 µM)	inactive	25.4%	–	inactive	inactive	inactive	inactive	inactive	diameter of the inhibition zone (DIZ) [7]: inactive; diameter of the inhibition zone (DIZ) [10]: inactive; diameter of the inhibition zone (DIZ) [11]: inactive; diameter of the inhibition zone (DIZ) [15]: inactive
